From ChEMBL document CHEMBL2346664, “Synthesis, characterization and in vitro anticancer evaluation of novel 1,2,4-triazolin-3-one derivatives” (2013)

Columns and labels:
Type in all cases: functional
T47D = test: Growth inhibition of human T47D cells assessed as cell growth at 10 uM after 48 hrs by sulforhodamine B assay; settings: read-out: Activity
In short: (§1)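 NCI-60 single-dose screen at 10^-5 M. Cells plated at 5,000–40,000/well by doubling time and grown 24 h at 37 °C, 5% CO2, then drug added from DMSO stock for 48 h continuous exposure. Adherent cells fixed with cold TCA (final 10%), suspension cells with 16% TCA. SRB stain read at 515 nm. Reported as growth percent relative to untreated controls and time-zero plates.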

BT-549 = test: Growth inhibition of human BT549 cells assessed as cell growth at 10 uM after 48 hrs by sulforhodamine B assay; settings: BT-549, 48 h, read-out: Activity
In short: (§2)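 NCI-60 primary screen at a single dose of 10^-5 M. Output is mean growth percent of treated cells relative to untreated controls, where values between 0 and 100 indicate growth inhibition and values below 0 indicate cytotoxicity. Cells were plated 24 h before drug, incubated 48 h at 37 °C, 5% CO2, and stained with SRB after TCA fixation. Suspension cells were fixed with 80% TCA (16% final).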

MCF7 = test: Growth inhibition of human MCF7 cells assessed as cell growth at 10 uM after 48 hrs by sulforhodamine B assay; settings: MCF7, 48 h, read-out: Activity
In short: (§3)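 NCI-60 primary single-dose screen at 10^-5 M, 48 h continuous exposure. Adherent cells were fixed with cold TCA (10% final) and suspension cells with 16% final TCA, then stained with 0.4% SRB in 1% acetic acid. Bound dye was solubilized in 10 mM Tris base and read at 515 nm. Output is growth percent relative to untreated controls, and GI% is 100 minus growth percent.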

MDA-MB-231 = test: Growth inhibition of human MDA-MB-231 cells assessed as cell growth at 10 uM after 48 hrs by sulforhodamine B assay; settings: MDA-MB-231, 48 h, read-out: Activity; in short: as §3
DU-145 = test: Growth inhibition of human DU145 cells assessed as cell growth at 10 uM after 48 hrs by sulforhodamine B assay; settings: DU-145, 48 h, read-out: Activity; in short: as §3
PC-3 = test: Growth inhibition of human PC3 cells assessed as cell growth at 10 uM after 48 hrs by sulforhodamine B assay; settings: PC-3, 48 h, read-out: Activity; in short: as §1
UO-31 = test: Growth inhibition of human UO31 cells assessed as cell growth at 10 uM after 48 hrs by sulforhodamine B assay; settings: UO-31, 48 h, read-out: Activity; in short: as §1
SN12C = test: Growth inhibition of human SN12C cells assessed as cell growth at 10 uM after 48 hrs by sulforhodamine B assay; settings: read-out: Activity; in short: as §1
TK-10 = test: Growth inhibition of human TK10 cells assessed as cell growth at 10 uM after 48 hrs by sulforhodamine B assay; settings: TK-10, 48 h, read-out: Activity; in short: as §1
ACHN = test: Growth inhibition of human ACHN cells assessed as cell growth at 10 uM after 48 hrs by sulforhodamine B assay; settings: read-out: Activity; in short: as §2
786-0 = test: Growth inhibition of human 786-0 cells assessed as cell growth at 10 uM after 48 hrs by sulforhodamine B assay; settings: 786-0, 48 h, read-out: Activity; in short: as §2
SK-OV-3 = test: Growth inhibition of human SKOV3 cells assessed as cell growth at 10 uM after 48 hrs by sulforhodamine B assay; settings: SK-OV-3, 48 h, read-out: Activity; in short: as §1
OVCAR-4 = test: Growth inhibition of human OVCAR4 cells assessed as cell growth at 10 uM after 48 hrs by sulforhodamine B assay; settings: OVCAR-4, 48 h, read-out: Activity; in short: as §1
OVCAR-3 = test: Growth inhibition of human OVCAR3 cells assessed as cell growth at 10 uM after 48 hrs by sulforhodamine B assay; settings: OVCAR-3, 48 h, read-out: Activity; in short: as §1
UACC-62 = test: Growth inhibition of human UACC62 cells assessed as cell growth at 10 uM after 48 hrs by sulforhodamine B assay; settings: UACC-62, 48 h, read-out: Activity; in short: as §1
MDA-MB-435 = test: Growth inhibition of human MDA-MB-435 cells assessed as cell growth at 10 uM after 48 hrs by sulforhodamine B assay; settings: MDA-MB-435, 48 h, read-out: Activity; in short: as §3
M14 = test: Growth inhibition of human M14 cells assessed as cell growth at 10 uM after 48 hrs by sulforhodamine B assay; settings: M14, 48 h, read-out: Activity; in short: as §3
Malme-3M = test: Growth inhibition of human MALME-3M cells assessed as cell growth at 10 uM after 48 hrs by sulforhodamine B assay; settings: read-out: Activity; in short: as §3
U-251 = test: Growth inhibition of human U251 cells assessed as cell growth at 10 uM after 48 hrs by sulforhodamine B assay; settings: U-251, 48 h, read-out: Activity; in short: as §1
SNB-75 = test: Growth inhibition of human SNB75 cells assessed as cell growth at 10 uM after 48 hrs by sulforhodamine B assay; settings: SNB-75, 48 h, read-out: Activity; in short: as §1
SNB-19 = test: Growth inhibition of human SNB19 cells assessed as cell growth at 10 uM after 48 hrs by sulforhodamine B assay; settings: SNB-19, 48 h, read-out: Activity; in short: as §1
SF-539 = test: Growth inhibition of human SF539 cells assessed as cell growth at 10 uM after 48 hrs by sulforhodamine B assay; settings: SF-539, 48 h, read-out: Activity; in short: as §1
HT-29 = test: Growth inhibition of human HT-29 cells assessed as cell growth at 10 uM after 48 hrs by sulforhodamine B assay; settings: HT-29, 48 h, read-out: Activity; in short: as §3
COLO 205 = test: Growth inhibition of human COLO205 cells assessed as cell growth at 10 uM after 48 hrs by sulforhodamine B assay; settings: COLO 205, 48 h, read-out: Activity; in short: as §3
NCI-H23 = test: Growth inhibition of human NCI-H23 cells assessed as cell growth at 10 uM after 48 hrs by sulforhodamine B assay; settings: NCI-H23, 48 h, read-out: Activity; in short: as §3
NCI-H226 = test: Growth inhibition of human NCI-H226 cells assessed as cell growth at 10 uM after 48 hrs by sulforhodamine B assay; settings: NCI-H226, 48 h, read-out: Activity; in short: as §3
HOP-62 = test: Growth inhibition of human HOP62 cells assessed as cell growth at 10 uM after 48 hrs by sulforhodamine B assay; settings: HOP-62, 48 h, read-out: Activity; in short: as §3
SR = test: Growth inhibition of human SR cells assessed as cell growth at 10 uM after 48 hrs by sulforhodamine B assay; settings: read-out: Activity; in short: as §1
K562 = test: Growth inhibition of human K562 cells assessed as cell growth at 10 uM after 48 hrs by sulforhodamine B assay; settings: K562, 48 h, read-out: Activity; in short: as §3
HL-60(TB) = test: Growth inhibition of human HL-60(TB) cells assessed as cell growth at 10 uM after 48 hrs by sulforhodamine B assay; settings: HL-60, 48 h, read-out: Activity
In short: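 NCI DTP single high-dose primary screen at 10^-5 M across 60 human tumour lines. Growth percent of treated cells is taken relative to untreated controls: values of 0–100 indicate growth inhibition and values below 0 indicate cytotoxicity. Both growth percent and percentage growth inhibition are reported.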

`Cc1cc(=O)oc2cc(OCCn3c(C)nn(-c4ccc(Cl)cc4)c3=O)ccc12` gave a growth at 10 µM (T47D) of 47.4%, a growth at 10 µM (BT-549) of 56.7% and a growth at 10 µM (MCF7) of 15.8%. It also gave a growth at 10 µM (MDA-MB-231) of 47.5%, a growth at 10 µM (DU-145) of 21.6% and a growth at 10 µM (PC-3) of 48.5%. It also gave a growth at 10 µM (UO-31) of 42.8%, a growth at 10 µM (SN12C) of 51.8% and a growth at 10 µM (TK-10) of 59.6%. It also gave a growth at 10 µM (ACHN) of 41.9%, a growth at 10 µM (786-0) of 32.9% and a growth at 10 µM (SK-OV-3) of 41.1%. It also gave a growth at 10 µM (OVCAR-4) of 67.1%, a growth at 10 µM (OVCAR-3) of 14.8% and a growth at 10 µM (UACC-62) of 43.3%. The growth at 10 µM (MDA-MB-435) was -38.5%, the growth at 10 µM (M14) was 14.7% and the growth at 10 µM (Malme-3M) was 32.9%. It also gave a growth at 10 µM (U-251) of 31.4%, a growth at 10 µM (SNB-75) of 20.4% and a growth at 10 µM (SNB-19) of 54.5%. It also gave a growth at 10 µM (SF-539) of 29.5%, a growth at 10 µM (HT-29) of 0.7% and a growth at 10 µM (COLO 205) of 10.6%. The growth at 10 µM (NCI-H23) was 45.8%, the growth at 10 µM (NCI-H226) was 50.1% and the growth at 10 µM (HOP-62) was 27.4%. It also gave a growth at 10 µM (SR) of 21.2%, a growth at 10 µM (K562) of 16.3% and a growth at 10 µM (HL-60(TB)) of -5.7%.

`Cc1nn(-c2ccc(Cl)cc2)c(=O)n1CCN1CCOCC1` gave a growth at 10 µM (T47D) of 78.3%, a growth at 10 µM (BT-549) of 61.5% and a growth at 10 µM (MCF7) of 73.4%. For the same compound, the growth at 10 µM (MDA-MB-231) was 57.3%, the growth at 10 µM (DU-145) was 78.5% and the growth at 10 µM (PC-3) was 80.8%. It also gave a growth at 10 µM (UO-31) of 66%, a growth at 10 µM (SN12C) of 89.6% and a growth at 10 µM (TK-10) of 64.4%. It also gave a growth at 10 µM (ACHN) of 38.7%, a growth at 10 µM (786-0) of 59.4% and a growth at 10 µM (SK-OV-3) of 42.8%. For the same compound, the growth at 10 µM (OVCAR-4) was 93.4%, the growth at 10 µM (OVCAR-3) was 79.2% and the growth at 10 µM (UACC-62) was 82.8%. It also gave a growth at 10 µM (MDA-MB-435) of 84.9%, a growth at 10 µM (M14) of 69.8% and a growth at 10 µM (Malme-3M) of 59.1%. For the same compound, the growth at 10 µM (U-251) was 42.9%, the growth at 10 µM (SNB-75) was 7.65% and the growth at 10 µM (SNB-19) was 58.7%. It also gave a growth at 10 µM (SF-539) of 67%, a growth at 10 µM (HT-29) of 104% and a growth at 10 µM (COLO 205) of 107%. The growth at 10 µM (NCI-H23) was 64.5%, the growth at 10 µM (NCI-H226) was 79.4% and the growth at 10 µM (HOP-62) was 33.8%. It also gave a growth at 10 µM (SR) of 95.3%, a growth at 10 µM (K562) of 70.1% and a growth at 10 µM (HL-60(TB)) of 105%.
